Assays:
[1] = biological target: T1, Adrenergic receptor alpha-2 (Rattus norvegicus, UniProt P22086+P19328+P22909); assay: Displacement of [3H]rauwolscine from Alpha-2 adrenergic receptor of rat brain membranes; assay type: cell membranes, Membrane
T1 sequence (P22086 whole entry): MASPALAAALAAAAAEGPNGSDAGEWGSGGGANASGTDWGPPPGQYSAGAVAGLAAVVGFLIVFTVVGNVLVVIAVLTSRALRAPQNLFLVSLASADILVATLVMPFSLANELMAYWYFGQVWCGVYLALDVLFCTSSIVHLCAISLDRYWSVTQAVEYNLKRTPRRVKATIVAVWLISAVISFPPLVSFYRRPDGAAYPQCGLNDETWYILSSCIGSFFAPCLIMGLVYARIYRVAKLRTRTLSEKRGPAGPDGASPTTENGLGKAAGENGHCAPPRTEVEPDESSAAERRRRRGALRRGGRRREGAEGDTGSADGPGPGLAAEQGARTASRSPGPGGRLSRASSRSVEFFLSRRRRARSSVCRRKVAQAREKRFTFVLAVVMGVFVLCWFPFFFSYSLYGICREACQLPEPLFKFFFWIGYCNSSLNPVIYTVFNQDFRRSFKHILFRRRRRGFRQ
T1 sequence (P19328 whole entry): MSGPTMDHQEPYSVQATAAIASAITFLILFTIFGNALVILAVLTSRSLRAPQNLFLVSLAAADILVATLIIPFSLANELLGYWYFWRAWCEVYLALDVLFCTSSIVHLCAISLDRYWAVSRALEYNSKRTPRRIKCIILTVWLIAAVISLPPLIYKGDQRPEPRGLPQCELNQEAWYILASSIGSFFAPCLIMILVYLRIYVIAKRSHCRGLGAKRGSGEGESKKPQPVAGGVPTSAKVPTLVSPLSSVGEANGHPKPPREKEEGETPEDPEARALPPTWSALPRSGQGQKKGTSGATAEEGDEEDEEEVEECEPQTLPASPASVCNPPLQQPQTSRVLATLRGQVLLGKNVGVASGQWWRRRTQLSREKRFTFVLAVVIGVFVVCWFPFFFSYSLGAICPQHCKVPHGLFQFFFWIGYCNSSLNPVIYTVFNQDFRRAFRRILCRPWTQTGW
T1 sequence (P22909 whole entry): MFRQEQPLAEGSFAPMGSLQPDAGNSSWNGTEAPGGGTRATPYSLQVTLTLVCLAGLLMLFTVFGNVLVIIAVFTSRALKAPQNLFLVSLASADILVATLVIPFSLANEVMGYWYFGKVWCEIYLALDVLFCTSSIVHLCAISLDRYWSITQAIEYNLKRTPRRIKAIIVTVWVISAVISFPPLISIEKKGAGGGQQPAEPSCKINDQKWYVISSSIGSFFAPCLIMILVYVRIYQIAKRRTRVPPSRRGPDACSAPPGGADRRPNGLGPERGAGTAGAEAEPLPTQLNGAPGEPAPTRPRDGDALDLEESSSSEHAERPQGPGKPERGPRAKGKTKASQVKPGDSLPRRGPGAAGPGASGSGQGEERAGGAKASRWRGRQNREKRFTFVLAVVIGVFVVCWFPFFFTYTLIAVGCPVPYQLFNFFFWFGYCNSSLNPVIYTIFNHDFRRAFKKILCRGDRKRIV
Method in brief: (§1)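 Rat brain membrane fractions incubated with 0.2 nM [3H]rauwolscine for α2 sites. Nonspecific binding defined with 10 μM phentolamine. IC50 (analog concentration reducing specific binding by 50%) converted to Ki by Ki = IC50(1 + [L]/Kd), where [L] is the radioligand concentration and Kd its equilibrium dissociation constant.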

[2] = biological target: T2, Adrenergic receptor alpha-1 (Rattus norvegicus, UniProt P15823+P23944+P43140); assay: Displacement of [3H]-prazosin from Alpha-1 adrenergic receptor of rat brain membranes; assay type: cell membranes, Membrane
T2 sequence (P15823 whole entry): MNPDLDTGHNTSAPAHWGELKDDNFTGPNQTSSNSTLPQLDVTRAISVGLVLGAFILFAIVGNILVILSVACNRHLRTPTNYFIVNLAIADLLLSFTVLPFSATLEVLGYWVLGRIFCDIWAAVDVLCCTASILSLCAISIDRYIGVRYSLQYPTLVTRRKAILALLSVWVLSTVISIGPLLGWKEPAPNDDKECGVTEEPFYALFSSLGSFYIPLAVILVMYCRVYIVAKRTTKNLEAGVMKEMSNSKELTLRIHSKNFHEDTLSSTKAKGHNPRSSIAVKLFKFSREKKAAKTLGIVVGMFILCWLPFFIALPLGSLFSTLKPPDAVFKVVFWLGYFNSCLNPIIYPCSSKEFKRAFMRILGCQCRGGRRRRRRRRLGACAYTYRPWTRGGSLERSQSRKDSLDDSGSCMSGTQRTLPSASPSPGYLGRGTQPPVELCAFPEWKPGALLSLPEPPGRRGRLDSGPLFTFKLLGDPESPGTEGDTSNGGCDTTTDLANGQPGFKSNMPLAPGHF
T2 sequence (P23944 whole entry): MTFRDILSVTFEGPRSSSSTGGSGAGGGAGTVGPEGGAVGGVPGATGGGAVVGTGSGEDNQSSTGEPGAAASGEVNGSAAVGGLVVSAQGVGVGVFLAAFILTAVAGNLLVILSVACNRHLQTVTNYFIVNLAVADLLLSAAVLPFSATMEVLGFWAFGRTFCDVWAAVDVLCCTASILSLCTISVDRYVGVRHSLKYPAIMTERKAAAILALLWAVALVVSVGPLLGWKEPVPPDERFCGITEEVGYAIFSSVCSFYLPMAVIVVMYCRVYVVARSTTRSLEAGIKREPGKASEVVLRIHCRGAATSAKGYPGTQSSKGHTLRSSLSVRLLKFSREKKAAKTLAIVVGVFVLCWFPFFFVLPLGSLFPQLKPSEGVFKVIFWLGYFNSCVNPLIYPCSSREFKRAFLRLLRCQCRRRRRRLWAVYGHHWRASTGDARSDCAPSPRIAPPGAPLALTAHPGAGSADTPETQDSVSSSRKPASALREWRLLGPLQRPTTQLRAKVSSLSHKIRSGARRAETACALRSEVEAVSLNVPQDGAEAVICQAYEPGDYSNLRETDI
T2 sequence (P43140 whole entry): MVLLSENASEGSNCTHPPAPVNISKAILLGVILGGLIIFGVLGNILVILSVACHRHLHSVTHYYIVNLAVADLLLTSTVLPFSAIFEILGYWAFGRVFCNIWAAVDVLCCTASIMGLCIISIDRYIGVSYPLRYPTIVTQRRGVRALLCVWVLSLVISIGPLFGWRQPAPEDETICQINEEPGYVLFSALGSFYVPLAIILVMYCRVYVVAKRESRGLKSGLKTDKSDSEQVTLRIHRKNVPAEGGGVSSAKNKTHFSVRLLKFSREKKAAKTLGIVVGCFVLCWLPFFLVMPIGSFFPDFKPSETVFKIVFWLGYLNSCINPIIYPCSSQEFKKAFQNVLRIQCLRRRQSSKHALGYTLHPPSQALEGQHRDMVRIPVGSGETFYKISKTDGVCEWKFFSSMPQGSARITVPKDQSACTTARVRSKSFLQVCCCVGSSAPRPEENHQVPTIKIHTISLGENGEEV
Method in brief: as §1, with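 “0.1” for “0.2”, “[3H]prazosin” for “[3H]rauwolscine”, “α1” for “α2”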

[3] = biological target: Adrenergic receptor alpha (Rattus norvegicus) (UniProt P15823+P23944+P43140+P22086+P19328+P22909); assay: Relative affinity for Alpha 2 over Alpha 1 adrenergic receptors; assay type: protein assay

In the case of `Cc1cccc2c1CCC2c1c[nH]cn1` (stereo not given), the Ki [1] is reported as 8.8 nM, the Ki [2] is reported as 73 nM and the Selectivity [3] is reported as 8.29.
`Cc1cc(C)c2c(c1)C(c1c[nH]cn1)CCC2` (stereo not given) was tested, and the Ki [1] was 103 nM, the Ki [2] was 131 nM and the Selectivity [3] was 1.27.
Work on `COc1ccc2c(c1)C(c1c[nH]cn1)CCC2` (stereo not given) yielded a Ki [1] of 201 nM, a Ki [2] of 1770 nM and a Selectivity [3] of 8.81.
`COc1ccc2c(c1)CCCC2c1c[nH]cn1` (stereo not given) gave a Ki [1] of 169 nM, a Ki [2] of 198 nM and a Selectivity [3] of 1.17.
Compound `Oc1cccc2c1CCCC2c1c[nH]cn1` (stereo not given) has a Ki [1] of 63 nM, a Ki [2] of 126 nM and a Selectivity [3] of 2.01.
`COc1ccc2c(c1)CCC=C2c1c[nH]cn1` showed a Ki [1] of 580 nM, a Ki [2] of 1630 nM and a Selectivity [3] of 2.81.
For `Cc1cccc2c1CCCC2c1c[nH]cn1` (stereo not given), the Ki [1] was 95 nM, the Ki [2] was 191 nM and the Selectivity [3] was 2.01.
`COc1cccc2c1CCCC2c1c[nH]cn1` (stereo not given) was tested, and the Ki [1] was 98 nM, the Ki [2] was 243 nM and the Selectivity [3] was 2.48.
With `Cc1cccc(C(C)c2c[nH]cn2)c1C` (stereo not given) the Selectivity [3] was 44.4.
Compound `C1=C(c2c[nH]cn2)c2cccc(OCc3ccccc3)c2CC1` has a Ki [1] of 2670 nM, a Ki [2] of 8250 nM and a Selectivity [3] of 3.09.
In the case of `COc1ccc2c(c1)C(c1c[nH]cn1)=CCC2`, the Ki [1] is reported as 1570 nM, the Ki [2] is reported as 14200 nM and the Selectivity [3] is reported as 9.03.
Compound `COc1cccc2c1CCC=C2c1c[nH]cn1` has a Ki [1] of 1420 nM, a Ki [2] of 2970 nM and a Selectivity [3] of 2.1.
Compound `Cc1cccc2c1CCC=C2c1c[nH]cn1` has a Ki [1] of 31 nM, a Ki [2] of 992 nM and a Selectivity [3] of 32.
`Cc1cc(C)c2c(c1)C(c1c[nH]cn1)=CCC2` was tested, and the Ki [1] was 232 nM, the Ki [2] was 2960 nM and the Selectivity [3] was 12.8.
